Experimental data from different studies.
Each line is one published result; the experiments were not run side by side.
Target: Phosphatidylinositol 4-phosphate 5-kinase type-1 gamma (PIP5K1C, Homo sapiens, UniProt O60331)

| effect on | method | concentration | remaining binding | Structure (SMILES) |
| --- | --- | --- | --- | --- |
| cell-free assay | competition with immobilised ligand | 5 µM | 89% | COc1ncc2cc3ccccc3nc2c1C#N |
| binding | competition with immobilised ligand | 1 µM | 95% | COc1cnc(Nc2cccc(S(N)(=O)=O)c2)nc1N1CCN(c2ccccc2)C(=O)C1 |
| binding | competition with immobilised ligand | 1 µM | 100% | O=C(N[C@H]1CCCCC/C=C\C2C[C@@]2(C(=O)O)NC(=O)[C@@H]2C[C@@H](Oc3ccncc3)CN2C1=O)OC1CCCC1 (stereo partly shown) |
| binding | competition with immobilised ligand | 1 µM | 57% | Nc1ncc2c(n1)-c1c([nH]c3ccc(C#CC4CC4)cc13)CCCC2 |
| binding | – | 1 µM | 77% | CN(CCCC(F)(F)F)c1nccc(-c2cnn3ncccc23)n1 |
| binding | competition with immobilised ligand | 1 µM | 92% | CCN1CCN(Cc2ccc(C(=O)Nc3ccc(C)c(Oc4ccc5c(c4)CC(=O)N5)c3)cc2C(F)(F)F)CC1 |
| binding | competition with immobilised ligand | 1 µM | 13% | O=C(c1ccc(Nc2nccc(-c3cc4ccccc4s3)n2)cc1)N1CCC(N2CCCC2)CC1 |
| cell-free assay | competition with immobilised ligand | 1 µM | 100% | CCOCCn1cc(C(=O)Nc2ccc(-n3nc(-c4cccnc4)cc3C(F)(F)F)cn2)ccc1=O |
| binding | competition with immobilised ligand | 1 µM | 80% | CNC(=O)[C@@H]1CC[C@@H](n2c(-c3ccc4cnccc4c3)nc3ccc(C(=O)NCc4cccc(C(N)=O)c4)cc32)C1 |
| binding | competition with immobilised ligand | 1 µM | 55% | O=C(NCC1CCOCC1)c1n[nH]cc1NC(=O)c1c(F)cccc1F |
| binding | – | 1 µM | 81% | N[C@@H]1CCN(c2nccc(-c3cnn4ncccc34)n2)C1 |
| cell-free assay | competition with immobilised ligand | 1 µM | 68% | N#CC1(c2ccccn2)CCN(Cc2cc(C(=O)N3CCCC3)c(=O)n3ccccc23)CC1 |
| binding | – | 1 µM | 95% | C[C@H]1CCN(c2nccc(-c3cnn4ncccc34)n2)C1 |
| cell-free assay | competition with immobilised ligand | 0.1 µM | 92% | C[C@@H]1CN(c2cc(-c3n[nH]c4ccc(OC5(C)CC5)cc34)ncn2)C[C@H](C)O1 |
| binding | competition with immobilised ligand | 1 µM | 2.3% | O=C(NCCCN1CCOCC1)c1ccc(Nc2nccc(-c3cc4ccccc4s3)n2)cc1 |
| binding | – | 1 µM | 100% | Cc1cnn2ncc(-c3ccnc(N(C)C)n3)c2c1 |
| cell-free assay | competition with immobilised ligand | 1 µM | 100% | O=C(O)c1cc(-c2ccc(C3CCNCC3)cc2)c2ccc(-c3ccc(C(F)(F)F)cc3)cc2c1 |
| binding | – | 1 µM | 97% | COc1ccnn2ncc(-c3ccnc(N(C)C)n3)c12 |
| cell-free assay | competition with immobilised ligand | 5 µM | 47% | FC(F)(F)Oc1cccc(-c2cnc3ccc(-c4ccncc4)nn23)c1 |
